Measured values pooled from the literature.
Each line is one published result; the experiments were not run side by side.
D14: D14 (Arabidopsis thaliana, UniProt Q9SQR3)
AMY2: Pancreatic alpha-amylase (AMY2, Sus scrofa, UniProt P00690)
ATM: Serine-protein kinase ATM (ATM, Homo sapiens, UniProt Q13315)

Structure (SMILES)	target	assay	conditions	quantity	result
Cc1cc(F)cc2c(CCC(=O)N[C@@H]3C(=O)NC[C@H]3O)c(-c3ccc(F)cc3)[nH]c12	Muscarinic acetylcholine receptor M2 (CHRM2, Homo sapiens, UniProt P08172)	cell-free assay	10 µM	inhibition	-4%
CC1=C(/C=C/C(C)=C/C=O)C(C)(C)C[C@H](O)C1	D14	thermal stability, DSF	10 µM	ΔTm	0.16 °C
C[C@]1(O)CCCN(c2nc(Nc3ccc(S(=O)(=O)N[C@H]4CC[C@H](CN5CCN(c6ccc(C7CCC(=O)NC7=O)cc6F)CC5)CC4)cc3Cl)ncc2C(F)(F)F)C1 (stereo partly shown)	Cyclin-dependent kinase 4, with cyclin D3 (CDK4, Homo sapiens, UniProt P11802)	binding, competition with immobilised ligand	1 µM	remaining binding	100%
C#Cc1cc(-c2cc(Nc3nc(N[C@@H](C)c4ccc(F)cn4)ncc3Cl)n[nH]2)ccc1C=O	MAP kinase-activated protein kinase 5 (MAPKAPK5, Homo sapiens, UniProt Q8IW41)	enzyme activity, inhibitor	0.2 µM	inhibition	14.9%
CC1=C(/C=C/C(C)=C/C=O)C(C)(C)CCC1	D14	thermal stability, DSF	50 µM	ΔTm	-3.82 °C
Cc1cc(S(=O)(=O)N[C@H]2CC[C@H](CN3CCN(c4ccc(C5CCC(=O)NC5=O)cc4F)CC3)CC2)ccc1Nc1ncc(C(F)(F)F)c(N2CCC[C@](C)(O)C2)n1 (stereo partly shown)	Cyclin-dependent kinase 4 (CDK4, Homo sapiens, UniProt P11802)	binding, competition with immobilised ligand	1 µM	remaining binding	100%
O=c1c(O)c(-c2ccc(O)cc2O)oc2cc(O)cc(O)c12	AMY2	enzyme activity, inhibitor	50 µM, 30 min	inhibition	55.1%
CC(=O)/C=C/C=C(C)/C=C/C1=C(C)CC(O)CC1(C)C (stereo in doubt)	D14	thermal stability	20 µM	ΔTm	4.65 °C
COc1ccc2oc(-c3ccc4nc(N)oc4c3)c/c(=N\c3ccccc3NC(=O)CCN)c2c1	ATM	binding, competition with immobilised ligand	1 µM	remaining binding	94%
O=c1c(O)c(-c2ccc(O)cc2)oc2c(Br)c(O)c(Br)c(O)c12	AMY2	enzyme activity, inhibitor	50 µM, 30 min	inhibition	100%
CC(=O)/C=C/C=C(C)/C=C/C1=C(C)CCCC1(C)C	D14	thermal stability, DSF	50 µM	ΔTm	1.3 °C
O=c1cc(-c2ccc(O)c(O)c2)oc2c(Br)c(O)c(Br)c(O)c12	AMY2	enzyme activity, inhibitor	50 µM, 30 min	inhibition	99.8%
CC1=CC(O/C=C2/C(=O)OC3c4ccccc4CC23)OC1=O (racemic)	D14	thermal stability	50 µM	ΔTm	-7.73 °C
O=C1C[C@@H](c2ccc(O)cc2)Oc2cc(O)cc(O)c21	AMY2	enzyme activity, inhibitor	50 µM	inhibition	33.3%
C1=C/COCc2cc(ccc2OCCN2CCCC2)Nc2nccc(n2)-c2cccc(c2)COC/1	Serine/threonine-protein kinase Nek7 (NEK7, Homo sapiens, UniProt Q8TDX7)	binding	0.1 µM	remaining binding	40%
O=c1c(O)c(-c2ccc(O)cc2)oc2cc(O)cc(O)c12	AMY2	enzyme activity, inhibitor	50 µM, 30 min	inhibition	88.9%
CCCCC(=O)Nc1ccc(-c2ccc3ncn(CCC)c(=O)c3c2)cn1	Serine/threonine-protein kinase 24 (STK24, Homo sapiens, UniProt Q9Y6E0)	binding, competition with immobilised ligand	0.5 µM	remaining binding	97%
COc1cc(O)c2c(c1)O[C@H](c1ccccc1)CC2=O	AMY2	enzyme activity, inhibitor	50 µM	inhibition	12.8%
Cc1cc(O)c(-c2ccc([C@@H](C)CN(C)C)cc2)c2c1[nH]c(=O)c1sccc12	ATM	cell-free assay, inhibitor	0.1 µM, lysate	inhibition	6.43%
